# Activity calls are given as the source filed them. The rule behind the calls is not given here.
# Target: T1, Gonadotropin-releasing hormone receptor (Rattus norvegicus, UniProt P30969)
# T1 sequence (P30969 whole entry): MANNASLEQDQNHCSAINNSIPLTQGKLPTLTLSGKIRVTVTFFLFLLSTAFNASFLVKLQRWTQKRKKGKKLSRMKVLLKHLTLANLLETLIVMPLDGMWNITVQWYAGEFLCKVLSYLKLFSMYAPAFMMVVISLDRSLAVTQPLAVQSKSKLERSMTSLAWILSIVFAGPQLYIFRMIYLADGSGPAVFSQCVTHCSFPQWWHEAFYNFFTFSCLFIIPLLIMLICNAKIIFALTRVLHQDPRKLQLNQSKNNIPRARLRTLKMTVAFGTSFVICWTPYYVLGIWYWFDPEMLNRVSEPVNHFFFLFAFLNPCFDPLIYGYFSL
# Experiment: Competitive radioligand binding assay for rat Gonadotropin-releasing hormone receptor cells stably transfected in human HEK293
# Outline: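 Membranes from HEK-293 cells stably expressing rat GnRH receptor (5% sucrose homogenate; nuclei removed at 3000g, membranes pelleted at 20000g, 4 °C), 7 µg protein in 10 mM Hepes pH 7.5, 150 mM NaCl, 0.1% BSA. Competitor at varying concentrations vs des-Gly10-[125I-Tyr5,DAla6,NMeLeu7,Pro9-NHEt]GnRH (~100 000 cpm), 90 min; PEI-coated GF/C filtration, PBS wash, γ counting. Ki by nonlinear least-squares fit; ≥3 independent experiments, mean ± SEM.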
row,Compound,Ki
1,CC(=O)N[C@@H]1CCC(=O)NCC(=O)NCC[C@H](C(=O)N[C@@H](CO)C(=O)N[C@@H](Cc2ccc(O)cc2)C(=O)N[C@H](Cc2ccc3ccccc3c2)C(=O)N[C@@H](CC(C)C)C(=O)N[C@@H](CCCN=C(N)N)C(=O)N2CCC[C@H]2C(=O)N[C@H](C)C(N)=O)NC(=O)[C@@H](Cc2ccc(Cl)cc2)NC1=O,20.3 nM
2,CC(=O)N[C@@H]1CC(=O)NCCC(=O)NCC[C@H](C(=O)N[C@@H](CO)C(=O)N[C@@H](Cc2ccc(O)cc2)C(=O)N[C@H](Cc2ccc3ccccc3c2)C(=O)N[C@@H](CC(C)C)C(=O)N[C@@H](CCCN=C(N)N)C(=O)N2CCC[C@H]2C(=O)N[C@H](C)C(N)=O)NC(=O)[C@@H](Cc2ccc(Cl)cc2)NC1=O,0.32 nM
3,CC(=O)N[C@@H]1CC(=O)N[C@@H](C)C(=O)NCCC[C@H](C(=O)N[C@@H](CO)C(=O)N[C@@H](Cc2ccc(O)cc2)C(=O)N[C@H](Cc2ccc3ccccc3c2)C(=O)N[C@@H](CC(C)C)C(=O)N[C@@H](CCCN=C(N)N)C(=O)N2CCC[C@H]2C(=O)N[C@H](C)C(N)=O)NC(=O)[C@@H](Cc2ccc(Cl)cc2)NC1=O,3.3 nM
4,CC(=O)N[C@@H]1CC(=O)NCCCC[C@H](C(=O)N[C@H]2CC(=O)NC[C@@H](C(N)=O)NC(=O)[C@@H]3CCCN3C(=O)[C@H](CCCN=C(N)N)NC(=O)[C@H](CC(C)C)NC(=O)[C@@H](Cc3ccc4ccccc4c3)NC(=O)[C@H](Cc3ccc(O)cc3)NC2=O)NC(=O)[C@@H](Cc2ccc(Cl)cc2)NC1=O,1.2 nM
5,CC(=O)N[C@@H]1CCC(=O)NCCC(=O)NCCCC[C@H](C(=O)N[C@@H](CO)C(=O)N[C@@H](Cc2ccc(O)cc2)C(=O)N[C@H](Cc2ccc3ccccc3c2)C(=O)N[C@@H](CC(C)C)C(=O)N[C@@H](CCCN=C(N)N)C(=O)N2CCC[C@H]2C(=O)N[C@H](C)C(N)=O)NC(=O)[C@@H](Cc2ccc(Cl)cc2)NC1=O,2.2 nM
6,CC(=O)N[C@@H]1CCC(=O)NCCC[C@H](C(=O)N[C@@H](CO)C(=O)N[C@@H](Cc2ccc(O)cc2)C(=O)N[C@H](Cc2ccc3ccccc3c2)C(=O)N[C@@H](CC(C)C)C(=O)N[C@@H](CCCN=C(N)N)C(=O)N2CCC[C@H]2C(=O)N[C@H](C)C(N)=O)NC(=O)[C@@H](Cc2ccc(Cl)cc2)NC1=O,5.2 nM
7,CC(=O)N[C@@H]1CC(=O)NCCCC(=O)NC[C@H](C(=O)N[C@@H](CO)C(=O)N[C@@H](Cc2ccc(O)cc2)C(=O)N[C@H](Cc2ccc3ccccc3c2)C(=O)N[C@@H](CC(C)C)C(=O)N[C@@H](CCCN=C(N)N)C(=O)N2CCC[C@H]2C(=O)N[C@H](C)C(N)=O)NC(=O)[C@@H](Cc2ccc(Cl)cc2)NC1=O,0.18 nM
8,CC(=O)N[C@@H]1CNC(=O)C[C@H](C(=O)N[C@@H](CO)C(=O)N[C@@H](Cc2ccc(O)cc2)C(=O)N[C@H](Cc2ccc3ccccc3c2)C(=O)N[C@@H](CC(C)C)C(=O)N[C@@H](CCCN=C(N)N)C(=O)N2CCC[C@H]2C(=O)N[C@H](C)C(N)=O)NC(=O)[C@@H](Cc2ccc(Cl)cc2)NC1=O,1.7 nM
9,CC(=O)N[C@H]1CC(=O)NC[C@@H](C(=O)N[C@@H](CO)C(=O)N[C@@H](Cc2ccc(O)cc2)C(=O)N[C@H](Cc2ccc3ccccc3c2)C(=O)N[C@@H](CC(C)C)C(=O)N[C@@H](CCCN=C(N)N)C(=O)N2CCC[C@H]2C(=O)N[C@H](C)C(N)=O)NC(=O)[C@@H](Cc2ccc(Cl)cc2)NC1=O,31 nM
10,CC(=O)N[C@@H]1CC(=O)N[C@H](C)C(=O)NCCC[C@H](C(=O)N[C@@H](CO)C(=O)N[C@@H](Cc2ccc(O)cc2)C(=O)N[C@H](Cc2ccc3ccccc3c2)C(=O)N[C@@H](CC(C)C)C(=O)N[C@@H](CCCN=C(N)N)C(=O)N2CCC[C@H]2C(=O)N[C@H](C)C(N)=O)NC(=O)[C@@H](Cc2ccc(Cl)cc2)NC1=O,2.4 nM
11,CC(=O)N[C@@H]1CC(=O)NCCC(=O)NCCC[C@H](C(=O)N[C@@H](CO)C(=O)N[C@@H](Cc2ccc(O)cc2)C(=O)N[C@H](Cc2ccc3ccccc3c2)C(=O)N[C@@H](CC(C)C)C(=O)N[C@@H](CCCN=C(N)N)C(=O)N2CCC[C@H]2C(=O)N[C@H](C)C(N)=O)NC(=O)[C@@H](Cc2ccc(Cl)cc2)NC1=O,0.17 nM
12,CC(=O)N[C@@H]1CC(=O)NCC(=O)NCCCC[C@H](C(=O)N[C@@H](CO)C(=O)N[C@@H](Cc2ccc(O)cc2)C(=O)N[C@H](Cc2ccc3ccccc3c2)C(=O)N[C@@H](CC(C)C)C(=O)N[C@@H](CCCN=C(N)N)C(=O)N2CCC[C@H]2C(=O)N[C@H](C)C(N)=O)NC(=O)[C@@H](Cc2ccc(Cl)cc2)NC1=O,0.14 nM
13,CC(=O)N[C@@H]1CC(=O)NCCCC[C@H](C(=O)N[C@@H](CO)C(=O)N[C@@H](Cc2ccc(O)cc2)C(=O)N[C@H](Cc2ccc3ccccc3c2)C(=O)N[C@@H](CC(C)C)C(=O)N[C@@H](CCCN=C(N)N)C(=O)N2CCC[C@H]2C(=O)N[C@H](C)C(N)=O)NC(=O)[C@@H](Cc2ccc(Cl)cc2)NC1=O,0.82 nM
14,CC(=O)N[C@@H]1CC(=O)NCC(=O)NCCC[C@H](C(=O)N[C@@H](CO)C(=O)N[C@@H](Cc2ccc(O)cc2)C(=O)N[C@H](Cc2ccc3ccccc3c2)C(=O)N[C@@H](CC(C)C)C(=O)N[C@@H](CCCN=C(N)N)C(=O)N2CCC[C@H]2C(=O)N[C@H](C)C(N)=O)NC(=O)[C@@H](Cc2ccc(Cl)cc2)NC1=O,0.34 nM
15,CC(=O)N[C@@H]1CC(=O)N[C@H](C)C(=O)NCC[C@H](C(=O)N[C@@H](CO)C(=O)N[C@@H](Cc2ccc(O)cc2)C(=O)N[C@H](Cc2ccc3ccccc3c2)C(=O)N[C@@H](CC(C)C)C(=O)N[C@@H](CCCN=C(N)N)C(=O)N2CCC[C@H]2C(=O)N[C@H](C)C(N)=O)NC(=O)[C@@H](Cc2ccc(Cl)cc2)NC1=O,0.57 nM

# Results, then the compound that gave them:
row,Ki,Compound
1,4.2 nM,CC(=O)N[C@@H]1CCC(=O)NCC(=O)NCCC[C@H](C(=O)N[C@@H](CO)C(=O)N[C@@H](Cc2ccc(O)cc2)C(=O)N[C@H](Cc2ccc3ccccc3c2)C(=O)N[C@@H](CC(C)C)C(=O)N[C@@H](CCCN=C(N)N)C(=O)N2CCC[C@H]2C(=O)N[C@H](C)C(N)=O)NC(=O)[C@@H](Cc2ccc(Cl)cc2)NC1=O
2,0.47 nM,CC(=O)N[C@@H]1CCC(=O)NCCCC[C@H](C(=O)N[C@@H](CO)C(=O)N[C@@H](Cc2ccc(O)cc2)C(=O)N[C@H](Cc2ccc3ccccc3c2)C(=O)N[C@@H](CC(C)C)C(=O)N[C@@H](CCCN=C(N)N)C(=O)N2CCC[C@H]2C(=O)N[C@H](C)C(N)=O)NC(=O)[C@@H](Cc2ccc(Cl)cc2)NC1=O
3,0.31 nM,CC(=O)N[C@@H]1CCC(=O)NCC[C@H](C(=O)N[C@@H](CO)C(=O)N[C@@H](Cc2ccc(O)cc2)C(=O)N[C@H](Cc2ccc3ccccc3c2)C(=O)N[C@@H](CC(C)C)C(=O)N[C@@H](CCCN=C(N)N)C(=O)N2CCC[C@H]2C(=O)N[C@H](C)C(N)=O)NC(=O)[C@@H](Cc2ccc(Cl)cc2)NC1=O
4,0.35 nM,CC(=O)N[C@@H]1CC(=O)NCCC(=O)NC[C@H](C(=O)N[C@@H](CO)C(=O)N[C@@H](Cc2ccc(O)cc2)C(=O)N[C@H](Cc2ccc3ccccc3c2)C(=O)N[C@@H](CC(C)C)C(=O)N[C@@H](CCCN=C(N)N)C(=O)N2CCC[C@H]2C(=O)N[C@H](C)C(N)=O)NC(=O)[C@@H](Cc2ccc(Cl)cc2)NC1=O
5,1.6 nM,CC(=O)N[C@@H]1CC(=O)NCCC[C@H](C(=O)N[C@@H](CO)C(=O)N[C@@H](Cc2ccc(O)cc2)C(=O)N[C@H](Cc2ccc3ccccc3c2)C(=O)N[C@@H](CC(C)C)C(=O)N[C@@H](CCCN=C(N)N)C(=O)N2CCC[C@H]2C(=O)N[C@H](C)C(N)=O)NC(=O)[C@@H](Cc2ccc(Cl)cc2)NC1=O
6,350 nM,CC(=O)N[C@@H]1CC(=O)N[C@@H](C)C(=O)NCCC[C@H](C(=O)N[C@@H](CO)C(=O)N[C@@H](Cc2ccc(O)cc2)C(=O)N[C@H](CCCN=C(N)N)C(=O)N[C@@H](CC(C)C)C(=O)N[C@@H](CCCN=C(N)N)C(=O)N2CCC[C@H]2C(=O)N[C@H](C)C(N)=O)NC(=O)[C@@H](Cc2ccc(Cl)cc2)NC1=O
7,0.7 nM,CC(=O)N[C@@H]1CC(=O)NCC(=O)NCC[C@H](C(=O)N[C@@H](CO)C(=O)N[C@@H](Cc2ccc(O)cc2)C(=O)N[C@H](Cc2ccc3ccccc3c2)C(=O)N[C@@H](CC(C)C)C(=O)N[C@@H](CCCN=C(N)N)C(=O)N2CCC[C@H]2C(=O)N[C@H](C)C(N)=O)NC(=O)[C@@H](Cc2ccc(Cl)cc2)NC1=O
8,4.6 nM,CC(=O)N[C@@H]1CCC(=O)NCCCC[C@H](C(=O)N[C@H]2CC(=O)NC[C@@H](C(N)=O)NC(=O)[C@@H]3CCCN3C(=O)[C@@H]3CCCCNC(=O)CC[C@H](NC2=O)C(=O)N[C@H](Cc2ccc4ccccc4c2)C(=O)N[C@@H](CC(C)C)C(=O)N3)NC(=O)[C@@H](Cc2ccc(Cl)cc2)NC1=O
9,1.5 nM,CC(=O)N[C@@H]1CCC(=O)NCC(=O)NCCCC[C@H](C(=O)N[C@@H](CO)C(=O)N[C@@H](Cc2ccc(O)cc2)C(=O)N[C@H](Cc2ccc3ccccc3c2)C(=O)N[C@@H](CC(C)C)C(=O)N[C@@H](CCCN=C(N)N)C(=O)N2CCC[C@H]2C(=O)N[C@H](C)C(N)=O)NC(=O)[C@@H](Cc2ccc(Cl)cc2)NC1=O
10,1.8 nM,CC(=O)N[C@@H]1CC(=O)N[C@@H](C)C(=O)NCC[C@H](C(=O)N[C@@H](CO)C(=O)N[C@@H](Cc2ccc(O)cc2)C(=O)N[C@H](Cc2ccc3ccccc3c2)C(=O)N[C@@H](CC(C)C)C(=O)N[C@@H](CCCN=C(N)N)C(=O)N2CCC[C@H]2C(=O)N[C@H](C)C(N)=O)NC(=O)[C@@H](Cc2ccc(Cl)cc2)NC1=O

# System: Rattus norvegicus
# Experiment: Evaluated for number of rats ovulating in an in vivo anti-ovulatory assay at dose (500 microg); 8/8
# Format: functional, organism-based
row,Compound,Activity
1,CC(=O)N[C@H]1CCC(=O)N[C@@H](C(=O)N[C@@H](CO)C(=O)N[C@@H](Cc2ccc(O)cc2)C(=O)N[C@H](CCCN=C(N)N)C(=O)N[C@H](CC(C)C)C(=O)N[C@@H](CCCN=C(N)N)C(=O)N2CCC[C@H]2C(=O)N[C@H](C)C(N)=O)CCCCNC(=O)[C@@H](Cc2ccc(Cl)cc2)NC1=O,inactive
